Measurements reported in ChEMBL document CHEMBL2034818, “Synthesis and evaluation of boronic acids as inhibitors of Penicillin Binding Proteins of classes A, B and C” (Bioorg Med Chem, 2012).
Residue numbers refer to the chain shown, from its start.

Key:
Streptococcus pneumoniae [1] = assay: Inhibition of Streptococcus pneumoniae PBP1b assessed as residual activity at 1mM incubated for 60 mins prior to fluoresceyl-ampicillin labelling measured after 20 mins by SDS-PAGE analysis in the presence of triton X 100
Outline: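 Assay A: purified S. pneumoniae PBP1b (0.7 µM) pre-incubated with inhibitor in 10 mM sodium phosphate pH 7.0, 60 min, 25 °C, 0.01% Triton X-100. Remaining active enzyme labelled with fluoresceyl-ampicillin (10 µM), 20 min; reaction stopped, run on SDS-PAGE, fluorescence of the band quantified as residual activity.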

Streptococcus pneumoniae [2] = assay: Inhibition of Streptococcus pneumoniae PBP1b using PATP thioester as substrate assessed as residual activity at 100 uM incubated for 60 mins prior to substrate addition by DNTB-based spectrophotometry in the presence of triton X 100
Outline: (§1)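 Assay B: S. pneumoniae PBP1b (0.2 µM) pre-incubated with inhibitor 60 min at 25 °C in 10 mM sodium phosphate pH 7.0, 100 mM D-alanine, 0.01 mg/mL BSA, 0.01% Triton X-100. Residual activity from initial rates of PATP thioester (5 mM) hydrolysis with DTNB (1.0 mM); IC50 by non-linear regression of residual activity across concentrations.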

[3] = target: T1, Penicillin-binding protein 2X (Streptococcus pneumoniae R6, UniProt P59676); assay: Inhibition of penicillin-sensitive Streptococcus pneumoniae R6 PBP2x using S2d as substrate incubated for 60 mins prior to substrate addition by DTNB-based spectrophotometry
T1 sequence (P59676 whole entry): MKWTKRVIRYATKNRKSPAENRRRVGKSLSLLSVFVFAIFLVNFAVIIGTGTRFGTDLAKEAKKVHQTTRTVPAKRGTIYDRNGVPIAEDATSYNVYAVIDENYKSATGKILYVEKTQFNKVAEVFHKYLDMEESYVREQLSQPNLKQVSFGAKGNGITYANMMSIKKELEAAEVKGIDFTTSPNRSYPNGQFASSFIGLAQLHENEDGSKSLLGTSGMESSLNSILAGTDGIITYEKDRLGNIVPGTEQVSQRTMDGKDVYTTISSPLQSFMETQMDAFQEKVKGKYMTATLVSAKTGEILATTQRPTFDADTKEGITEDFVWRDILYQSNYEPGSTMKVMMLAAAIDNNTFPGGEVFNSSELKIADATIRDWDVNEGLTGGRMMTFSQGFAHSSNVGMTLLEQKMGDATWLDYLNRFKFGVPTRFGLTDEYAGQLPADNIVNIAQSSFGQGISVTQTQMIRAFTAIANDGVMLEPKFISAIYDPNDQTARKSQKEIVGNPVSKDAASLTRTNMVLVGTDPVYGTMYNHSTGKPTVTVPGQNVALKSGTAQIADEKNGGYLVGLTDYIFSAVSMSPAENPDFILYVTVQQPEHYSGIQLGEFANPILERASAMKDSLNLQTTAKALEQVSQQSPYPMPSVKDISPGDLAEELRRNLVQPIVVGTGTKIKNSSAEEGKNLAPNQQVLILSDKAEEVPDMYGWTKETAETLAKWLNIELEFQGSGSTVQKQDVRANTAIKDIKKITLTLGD
Outline: (§2)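 PBP purified per earlier method. Pre-incubation: enzyme with inhibitor (DMF stock, 1% DMF final) at 25 °C for 60 min. Buffer for R39 (3.5 nM): 10 mM sodium phosphate pH 7.2, 100 mM NaCl, 100 mM D-alanine, 0.01 mg/mL BSA. Buffer for PBP2xR6: 10 mM sodium phosphate pH 7.0, 0.01 mg/mL BSA. S2d (1 mM) and DTNB (1 mM) then added. Initial hydrolysis rate read at 412 nm. Triplicates. IC50 by non-linear regression of residual activity over a concentration range, with 0.01% Triton X-100.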

[4] = target: T2, Penicillin-binding protein 2x (Streptococcus pneumoniae serotype 4 (strain ATCC BAA-334 / TIGR4)) (UniProt P14677); assay: Inhibition of penicillin-resistant Streptococcus pneumoniae 5204 PBP2x using S2d as substrate assessed as residual activity at 1 mM incubated for 4 hrs prior to substrate addition by DNTB-based spectrophotometry in the presence of triton X 100
T2 sequence (whole entry): T1 sequence (P59676 whole entry) with M385T

[5] = target: D-alanyl-D-alanine carboxypeptidase (Actinomadura sp. R39) (UniProt P39045); assay: Inhibition of Actinomadura sp. R39 PBP using S2d as substrate assessed as residual activity at 1 mM incubated for 60 mins prior to substrate addition by DTNB-based spectrophotometry
Chain of D-alanyl-D-alanine carboxypeptidase (Actinomadura sp. R39) (P39045 whole entry): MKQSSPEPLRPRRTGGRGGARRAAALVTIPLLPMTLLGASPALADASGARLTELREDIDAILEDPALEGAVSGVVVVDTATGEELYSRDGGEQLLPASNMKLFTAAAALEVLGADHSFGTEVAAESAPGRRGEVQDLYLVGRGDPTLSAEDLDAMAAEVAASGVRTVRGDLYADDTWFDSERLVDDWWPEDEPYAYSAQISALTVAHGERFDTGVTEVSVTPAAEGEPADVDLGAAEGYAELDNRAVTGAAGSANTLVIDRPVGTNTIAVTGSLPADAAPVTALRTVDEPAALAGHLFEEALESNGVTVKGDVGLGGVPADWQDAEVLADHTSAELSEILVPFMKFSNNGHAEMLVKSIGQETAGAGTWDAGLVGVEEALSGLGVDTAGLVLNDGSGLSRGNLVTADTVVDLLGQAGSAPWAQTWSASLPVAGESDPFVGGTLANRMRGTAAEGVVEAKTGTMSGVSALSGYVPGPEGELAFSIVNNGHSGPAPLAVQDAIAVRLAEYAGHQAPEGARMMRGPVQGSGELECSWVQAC
Outline: (§3)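 R39 (Actinomadura, prepared per Granier), 3.5 nM, pre-incubated with inhibitor 60 min at 25 °C in 10 mM sodium phosphate pH 7.2, 100 mM NaCl, 100 mM D-alanine, 0.01 mg/mL BSA; inhibitors from DMF stock, 1% DMF final. Residual activity from initial rate of S2d (1 mM) hydrolysis with DTNB (1 mM), read at 412 nm, corrected for spontaneous hydrolysis; triplicates, uninhibited control six replicates per plate.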

Staphylococcus aureus = assay: Inhibition of penicillin-resistant Staphylococcus aureus PBP2a assessed as residual activity at 1 mM incubated for 4 hrs prior to prior to fluoresceyl-ampicillin labelling measured after 20 mins by SDS-PAGE analysis
[6] = target: T3, Penicillin-binding protein 2X (Streptococcus pneumoniae R6) (UniProt P59676); assay: Inhibition of penicillin-sensitive Streptococcus pneumoniae R6 PBP2x using S2d as substrate assessed as residual activity at 1 mM incubated for 60 mins prior to substrate addition by DTNB-based spectrophotometry
T3 sequence (whole entry): T1 sequence (P59676 whole entry)
Outline: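 S. pneumoniae PBP2x-R6, 0.09 µM, pre-incubated with inhibitor in 10 mM sodium phosphate pH 7.0 with 0.01 mg/mL BSA, 60 min, 25 °C; 1% DMF final. S2d (1 mM) plus DTNB (1 mM) then added; residual activity taken from initial hydrolysis rate at 412 nm, corrected for spontaneous hydrolysis; triplicates, six no-inhibitor controls per plate.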

Enterococcus faecium = assay: Inhibition of penicillin-resistant Enterococcus faecium PBP5fm assessed as residual activity at 1 mM incubated for 4 hrs prior to prior to fluoresceyl-ampicillin labelling measured after 20 mins by SDS-PAGE analysis
[7] = target: T2, Penicillin-binding protein 2x (Streptococcus pneumoniae serotype 4 (strain ATCC BAA-334 / TIGR4)); assay: Inhibition of penicillin-resistant Streptococcus pneumoniae 5204 PBP2x using S2d as substrate assessed as residual activity at 1 mM incubated for 4 hrs prior to substrate addition by DNTB-based spectrophotometry
[8] = target: T4, D-alanyl-D-alanine carboxypeptidase (Actinomadura sp. R39, UniProt P39045); assay: Inhibition of Actinomadura sp. R39 PBP using S2d as substrate incubated for 60 mins prior to substrate addition by DTNB-based spectrophotometry; outline: as §2
T4 sequence (P39045 whole entry): as above

[9] = Inhibition of Streptococcus pneumoniae PBP1b using PATP thioester as substrate incubated for 60 mins prior to substrate addition by DNTB-based spectrophotometry in the presence of triton X 100; outline: as §1
[10] = target: D-alanyl-D-alanine carboxypeptidase (Actinomadura sp. R39) (UniProt P39045); assay: Inhibition of Actinomadura sp. R39 PBP using S2d as substrate assessed as residual activity at 1 mM incubated for 60 mins prior to substrate addition by DTNB-based spectrophotometry in presence of triton X 100; outline: as §3
[11] = target: T3, Penicillin-binding protein 2X (Streptococcus pneumoniae R6); assay: Inhibition of penicillin-sensitive Streptococcus pneumoniae R6 PBP2x using S2d as substrate assessed as residual activity at 1 mM incubated for 60 mins prior to substrate addition by DTNB-based spectrophotometry in presence of triton X 100
Outline: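 PBP2xR6 (0.09 µM) pre-incubated with inhibitor for 60 min at 25 °C in 10 mM sodium phosphate pH 7.0, 0.01 mg/mL BSA, with 0.01% Triton X-100. 1% DMF final. S2d (1 mM) and DTNB (1 mM) then added. Initial hydrolysis rate read at 412 nm. Triplicates. Uninhibited activity from six replicates per plate.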

[12] = target: T4, D-alanyl-D-alanine carboxypeptidase; assay: Binding affinity to Actinomadura sp. R39 PBP
Streptococcus pneumoniae [13] = assay: Inhibition of Streptococcus pneumoniae PBP1b using PATP thioester as substrate assessed as residual activity at 1 mM incubated for 60 mins prior to substrate addition by DNTB-based spectrophotometry in the presence of triton X 100; outline: as §1

Compound	Activity (Streptococcus pneumoniae [1])	Activity (Streptococcus pneumoniae [2])	IC50 [3]	Activity [4]	Activity [5]	Activity (Staphylococcus aureus)	Activity [6]	Activity (Enterococcus faecium)	Activity [7]	IC50 [8]	IC50 [9]	Activity [10]	Activity [11]	Ki [12]	Activity (Streptococcus pneumoniae [13])
O=C(Cc1ccc(Cl)cc1)NCB(O)O	20%	69%	376 µM	82%	71%	89%	32%	88%							
NCB(O)O					99%										
O=C(NCB(O)O)c1ccccc1C(F)(F)F	69%		481 µM		5%		44%		109%	15 µM					
O=C(CCC1CCCC1)NCB(O)O	59%			98%	71%	100%	79%	85%							
O=C(NCB(O)O)c1c(F)cccc1F		7%	906 µM	86%	6%	91%	40%	88%		35 µM	7 µM				
O=C(Cc1ccccc1[N+](=O)[O-])NCB(O)O		52%	339 µM		52%	85%	31%	84%	86%						
O=C(NCB(O)O)c1ccccc1	56%					81%	78%	79%	81%			80%			
O=C(NCB(O)O)c1ccc(Cl)cc1	29%	70%			73%	100%	89%	93%	101%						
O=C(NCB(O)O)c1cccs1												73%	66%		
O=C(NCB(O)O)c1ccccc1[N+](=O)[O-]		24%	138 µM	108%		92%		88%		0.6 µM		0%	21%	0.36 µM	
COc1ccc(C(=O)NCB(O)O)c(OC)c1	18%	76%		97%		91%		86%				69%	69%		
O=C(Cc1ccccc1Cl)NCB(O)O	24%	96%	649 µM		57%	77%	26%	88%	90%						
COc1ccc(C(=O)NCB(O)O)cc1OC	90%			98%	81%	75%	82%	78%							
COc1cccc(OC)c1C(=O)NCC(=O)O					87%										
CC(=O)NCB(O)O					74%		100%		97%						87%
O=C(NCB(O)O)c1ccccc1Cl		20%	262 µM	70%		81%		97%		85 µM		15%	31%	42 µM	
O=C(Cc1ccccc1)NCB(O)O				97%	29%	90%	57%	83%		320 µM				125 µM	56%
COc1ccccc1C(=O)NCB(O)O		67%			43%		86%		99%						1%
COc1ccc(C(=O)NCB(O)O)cc1	38%	82%			50%	92%	81%	81%	94%						
O=C(NCB(O)O)c1ccccc1F		14%		106%	30%	88%	56%	83%		505 µM					
